# Active and inactive are the calls of the source.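 How the source made its calls, unless noted: active means inhibition at or above 50% at 10 µM; inactive means inhibition below 50%.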
# Legend:
# [1] = inhibitors of TNFa-induced NFkB p65 translocation, primary screen, imaging, HUVEC, MLSMR starter and 10KST1 sets (AID 438;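 active means inhibition above 20% together with a positive visual image hit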;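 further: compound added about 3h40 before a 20 min TNFalpha stimulation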;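 on inhibition: signal is the nuclear over cytoplasmic p65 intensity ratio per well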); settings: HUVEC TNFa-induced p65 nuclear translocation; cell count: measured here: nuclei count (cytotoxicity indicator), at 2.08 µM; inhibition: at 2 µM, stronger effect = higher value, 0% TNFa-plus-vehicle, 100% no-TNFa wells
# [2] = reduction of polyQ htt aggregates in cells – imaging, exon1htt(103Q)mCFP cells, high-content imaging, primary screen (AID 483;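 active means visual image review flags a hit and inhibition of aggregation exceeds 20%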;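 further: compound exposure lasted 3 days before fixation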;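 on nuclei count: percent of the per-plate median nuclei count of sample wells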); settings: exon1htt(103Q)mCFP cell line, aggregate imaging, at 2 µM; inhibition of aggregation: stronger effect = higher value; nuclei count: measured here: cell count, toxicity
# [3] = endothelial E-selectin expression blockers – imaging, HUVEC, immunofluorescence, MLSMR starter and 10KST1 sets, primary screen (AID 487;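 active means visually confirmed hit in the image check and inhibition above 20%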;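 on inhibition: signal is fraction of cell area covered by stained E-selectin grains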;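 on nuclei count: 100% = median nuclei count of all wells on the same plate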); settings: HUVEC TNFalpha-induced E-selectin immunofluorescence imaging, at 2 µM; inhibition: stronger effect = higher value; nuclei count: measured here: cell number, toxicity
# [4] = target: Voltage-gated potassium channel subunit beta-2 (Rattus norvegicus) (UniProt P62483); test: inhibitors of rat Kvbeta2 reductase activity – biochemical, NADPH fluorescence, primary screen (AID 622;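 active means fluorescence slope higher than the sample average by over 3 SD, cut at about -0.22 in these data, passing the limit was not always enough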;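 further: slope of raw intensity against log time taken from 70 to 1610 s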); settings: recombinant KvBeta, 4-cyanobenzaldehyde reduction, at 10 µM, stronger effect = higher value
# Sequence of Voltage-gated potassium channel subunit beta-2 (Rattus norvegicus) (P62483 whole entry, looked up): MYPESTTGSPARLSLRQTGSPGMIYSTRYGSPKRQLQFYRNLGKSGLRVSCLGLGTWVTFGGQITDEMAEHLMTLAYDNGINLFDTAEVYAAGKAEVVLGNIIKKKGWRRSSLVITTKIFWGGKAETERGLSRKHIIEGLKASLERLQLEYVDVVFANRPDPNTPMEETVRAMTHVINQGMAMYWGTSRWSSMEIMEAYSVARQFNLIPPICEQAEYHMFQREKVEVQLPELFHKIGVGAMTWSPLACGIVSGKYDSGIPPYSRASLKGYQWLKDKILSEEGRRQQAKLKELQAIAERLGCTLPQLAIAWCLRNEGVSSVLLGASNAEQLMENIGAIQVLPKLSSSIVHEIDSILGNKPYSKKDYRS
# [5] = target: Voltage-gated potassium channel subunit beta-2 (Rattus norvegicus) (UniProt P62483); test: enhancers of rat Kvbeta2 NADPH turnover – biochemical, NADPH fluorescence, primary screen (AID 623;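 active means NADPH fluorescence slope more negative than the mean of all samples by about 3 SD, 99.7% confidence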;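 further: fluorescence intensity change per second fitted from 20 to 320 s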); settings: Recombinant KvBeta, NADPH fluorescence decrease slope, 10 min; at 10 µM; stronger effect = lower value
# [6] = target: Alpha-2C adrenergic receptor (Homo sapiens) (UniProt P18825); test: compounds altering alpha2C-coupled GIRK flux – cell-based, HEK293 alpha2C/GIRK1/2, thallium flux, primary screen (AID 624;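 active means fluorescence slope after compound addition differing from the mean of all screened samples at 99.7% confidence, in either direction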;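 further: slope of fluorescence ratio to pre-addition baseline per second over 15 to 24 s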); settings: thallium flux BTC fluorescence, at 10 µM, actives lie on both sides
# Sequence of Alpha-2C adrenergic receptor (Homo sapiens) (P18825 whole entry, looked up): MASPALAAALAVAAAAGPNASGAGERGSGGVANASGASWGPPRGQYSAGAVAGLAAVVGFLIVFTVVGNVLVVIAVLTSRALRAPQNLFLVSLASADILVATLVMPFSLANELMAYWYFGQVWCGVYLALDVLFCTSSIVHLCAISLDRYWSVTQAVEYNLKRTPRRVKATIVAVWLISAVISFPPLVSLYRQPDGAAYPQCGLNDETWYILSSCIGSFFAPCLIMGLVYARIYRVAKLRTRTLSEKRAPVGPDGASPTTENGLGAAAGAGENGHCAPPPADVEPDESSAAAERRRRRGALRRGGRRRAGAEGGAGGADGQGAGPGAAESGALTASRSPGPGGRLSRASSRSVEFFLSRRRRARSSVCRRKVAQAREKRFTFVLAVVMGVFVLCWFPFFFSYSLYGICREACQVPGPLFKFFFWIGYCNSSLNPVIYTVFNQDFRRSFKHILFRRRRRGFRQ
# [7] = inhibitors of larval lipid processing in zebrafish, primary screen, whole organism, PED6 fluorescence, gall bladder and intestine (AID 686;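 active means a full or partial loss of lipid-probe fluorescence in the fish gall bladder, intestine or both, judged by eye; inactive means no fluorescence loss, or compound toxic to the fish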;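 further: larvae 5 to 7 days old with five fish per well; signal comes from phospholipase A2 cleavage of quenched PED6 carried via bile; overnight exposure to compound and PED6 before scoring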); settings: Zebrafish larvae PED6 lipid processing, fluorescence scoring; screened at 20 µM (by protocol)
# Procedure, shortened: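 Test system – live zebrafish larvae aged 5-7 days, whole organism · Buffer or medium – E3 fish medium · Reagent – quenched phospholipase substrate PED6, 100 nM final, ingested by larvae · Doses – 20 µM single dose · Incubation – overnight compound and PED6 incubation · Technique – visual fluorescence microscopy scoring of gall bladder, gut · Read-out basis – visual per-well fluorescence inhibition score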
# [8] = blockers of RIG-like receptor reporter activation – cell-based, Sendai virus stimulus, luciferase, 10K MLSCN set, TLR/RLR signaling modifier project, primary screen (AID 602276); settings: HEK293 RL24 IRF3 luciferase reporter, at 10 µM, stronger effect = higher value;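 further: firefly luciferase from ISG56 promoter only with Renilla not read in this screen; 0% = Sendai virus plus DMSO and 100% = medium plus DMSO without virus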
# [9] = TLR3 IRF3 reporter activation blockers – cell-based, poly I:C stimulus, luciferase, 10K MLSCN set, primary screen (AID 602277;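 active means inhibition of the reporter signal at or above 50%; inactive means inhibition below 50%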); settings: HEK293-TLR3 RL24 IRF3 luciferase reporter, at 10 µM, stronger effect = higher value
SMILES,cell count [1],inhibition [1],inhibition of aggregation [2],nuclei count [2],inhibition [3],nuclei count [3],fluorescence slope [4],NADPH fluorescence slope [5],slope [6],outcome [7],inhibition [8],inhibition [9]
O=C(O)c1ccc(CSc2ncn[nH]2)cc1,352,-2.9% (inactive),-12.6% (inactive),108%,-14.9% (inactive),114%,-0.42 (inactive),-2.8e-05 (inactive),0.00649 (inactive),inactive,6.95% (inactive),1.16% (inactive)
O=C(Nc1cccnc1)Nc1ccc(F)c(Cl)c1,347,11.8% (inactive),-11.4% (inactive),94.2%,-15.8% (inactive),107%,-0.517 (inactive),1.7e-05 (inactive),0.00552 (inactive),inactive; toxic,-39.2% (inactive),-103% (inactive)
CCOCC(O)CS(=O)Cc1ccccc1 (centres undefined),343,-7.4% (inactive),4.7% (inactive),99.4%,-38.6% (inactive),126%,-0.358 (inactive),-6.9e-05 (inactive),0.00589 (inactive),inactive,8.68% (inactive),14.1% (inactive)
COc1ccc(C/C(O)=C(\C#N)c2nc3ccccc3s2)cc1,783,-1.1% (inactive),2.2% (inactive),98.5%,-15.3% (inactive),111%,-0.378 (inactive),-3.1e-05 (inactive),0.0036 (inactive),inactive; toxic,0.322% (inactive),6.03% (inactive)
COc1ccccc1C(=O)NCC(=O)Nc1ccccc1,258,-2.3% (inactive),14.2% (inactive),94.4%,59% (inactive),27.8%,-0.451 (inactive),-4.6e-05 (inactive),0.00528 (inactive),inactive,6.26% (inactive),8.93% (inactive)
Cn1cnnc1Sc1nc2c(c(=O)n(C)c(=O)n2C)n1Cc1ccccc1Cl,376,7.7% (inactive),-1.6% (inactive),106%,-73.3% (inactive),123%,-0.426 (inactive),-3.9e-05 (inactive),0.005 (inactive),inactive,15.5% (inactive),21.9% (inactive)
COc1ccc(S(=O)(=O)NCCCN2CCOCC2)c2ccccc12,674,-3.5% (inactive),-7.8% (inactive),102%,-82.6% (inactive),100%,-0.356 (inactive),-3.4e-05 (inactive),0.00569 (inactive),inactive,14.4% (inactive),19.6% (inactive)
O=C(Nc1ccc2c(c1)OCO2)N1CCN(c2ncccn2)CC1,342,10.3% (inactive),-5.6% (inactive),107%,-38.9% (inactive),118%,-0.421 (inactive),-3.9e-06 (inactive),0.00535 (inactive),inactive,-23.4% (inactive),-41.5% (inactive)
O=C(NCC1CCCO1)c1cc(-c2ccncc2)nc2ccc(S(=O)(=O)N3CCOCC3)cc12 (centres undefined),878,2.1% (inactive),-9.7% (inactive),106%,-91% (inactive),129%,-0.387 (inactive),-9.2e-05 (inactive),0.00498 (inactive),inactive,10.6% (inactive),10.8% (inactive)
CCCC(OC(=O)CN1C(=O)COc2ccccc21)C(=O)NC1CCCC1 (centres undefined),637,5.5% (inactive),1.5% (inactive),129%,-88% (inactive),106%,-0.434 (inactive),-1.6e-05 (inactive),0.00522 (inactive),inactive,20.6% (inactive),23.6% (inactive)
O=C(NCCC1=CCCCC1)C1CCN(S(=O)(=O)c2cnc[nH]2)CC1,472,4.5% (inactive),-8.6% (inactive),93.1%,-36.1% (inactive),117%,-0.367 (inactive),-4.7e-05 (inactive),0.0051 (inactive),inactive,13.7% (inactive),18.8% (inactive)
CC1CCCCC1NC(=O)COc1ccc(-n2cnnn2)cc1 (centres undefined),508,6.8% (inactive),5.2% (inactive),81.6%,-175% (inactive),108%,-0.449 (inactive),-7.6e-05 (inactive),0.00588 (inactive),inactive,6.84% (inactive),25.1% (inactive)
Cc1nc2cc(NC(=O)N3c4ccccc4CC3C)ccc2o1 (centres undefined),574,-2.2% (inactive),7.4% (inactive),56.2%,-10.4% (inactive),96.8%,-0.394 (inactive),-5.4e-05 (inactive),0.00476 (inactive),inactive,1.7% (inactive),-4% (inactive)
O=C1CCC(C(=O)N(Cc2ccco2)C2(C(=O)NC3CCCC3)CCCCC2)N1 (centres undefined),428,-6.8% (inactive),-16.4% (inactive),116%,-39.9% (inactive),139%,-0.428 (inactive),4.8e-06 (inactive),0.00488 (inactive),inactive,5.55% (inactive),13.4% (inactive)
COc1cccc(C2C(C(=O)c3cccs3)=C(O)C(=O)N2CCCn2ccnc2)c1OC (centres undefined),406,-2% (inactive),12.6% (inactive),96.7%,-168% (inactive),106%,-0.341 (inactive),-6.6e-05 (inactive),0.0053 (inactive),inactive,8.13% (inactive),7.94% (inactive)
CC1Oc2ccccc2N(Cc2ccccc2Cl)C1=O (centres undefined),630,15.4% (inactive),-11.1% (inactive),59.5%,-90.8% (inactive),106%,-0.475 (inactive),-5.9e-05 (inactive),0.00421 (inactive),inactive,-20.2% (inactive),-52.6% (inactive)
Cc1ccc2nc(C3CCN(CC(=O)N4CCCCCC4)CC3)[nH]c2c1,579,-13.8% (inactive),2.2% (inactive),101%,-39.2% (inactive),111%,-0.453 (inactive),-5.8e-05 (inactive),0.00562 (inactive),active; weak signal in gallbladder and intestine,8.23% (inactive),13.7% (inactive)
COc1ccc(CSCCN)cc1Cl,431,-3.8% (inactive),-22.4% (inactive),104%,27.2% (inactive),107%,-0.4 (inactive),-9.7e-05 (inactive),0.00556 (inactive),inactive,-7.54% (inactive),-8.95% (inactive)
CN(C)C(=O)CN(C)S(=O)(=O)c1ccc(Cl)cc1,447,8.7% (inactive),10.6% (inactive),93.2%,-2.4% (inactive),113%,-0.416 (inactive),-1.2e-05 (inactive),0.00557 (inactive),inactive,7.26% (inactive),6.1% (inactive)
O=C(Nc1ccccc1)N(CCCN1CCOCC1)Cc1cc2cc3c(cc2[nH]c1=O)OCCO3,390,8% (inactive),20.1% (inactive),70.5%,-24.2% (inactive),98.3%,-0.412 (inactive),-4.1e-05 (inactive),0.00525 (inactive),inactive,-3.35% (inactive),8.69% (inactive)
O=C(NCC(=O)N(c1cccnc1)C(C(=O)NC1CCCCC1)c1cccnc1)c1ccco1 (centres undefined),424,6.8% (inactive),6.3% (inactive),109%,-37.8% (inactive),110%,-0.39 (inactive),-5.1e-05 (inactive),0.00388 (inactive),inactive,9.81% (inactive),6.29% (inactive)
CCC(CCC(=O)Nc1cccc(C(=O)O)c1)C(=O)O (centres undefined),506,8.8% (inactive),10.2% (inactive),86.5%,49.6% (inactive),74.2%,-0.448 (inactive),-2.4e-05 (inactive),0.00563 (inactive),inactive,4.27% (inactive),-4.76% (inactive)
CC1(C)C(c2cccs2)=[N+]([O-])C2(CCCCC/C2=N\O)N1O (centres undefined),423,0.5% (inactive),5.7% (inactive),91.7%,-97.1% (inactive),112%,-0.46 (inactive),-4.9e-05 (inactive),0.00609 (inactive),inactive,15.7% (inactive),15.3% (inactive)
COCC(=O)n1nc(NCc2ccc(OC)cc2)nc1NCc1ccc(OC)cc1,614,2% (inactive),-19.7% (inactive),101%,-25.2% (inactive),96.2%,-0.377 (inactive),-6e-05 (inactive),0.00518 (inactive),inactive,10.6% (inactive),8.87% (inactive)
CC(=O)NC(C)C(=O)OCc1ccc(Cl)cc1Cl (centres undefined),478,-21.6% (inactive),-3.7% (inactive),74.8%,-22.9% (inactive),134%,-0.467 (inactive),-5.2e-05 (inactive),0.00444 (inactive),inactive,10.8% (inactive),12.4% (inactive)
C=CCSc1nnc(-c2ccc(Cl)cc2Cl)o1,400,0.2% (inactive),16.3% (inactive),84.8%,14.7% (inactive),88.4%,-0.373 (inactive),-5.2e-05 (inactive),0.00563 (inactive),inactive,-1.24% (inactive),-58.3% (inactive)
O=C(NCCN1CCOCC1)c1ccc(CS(=O)(=O)Cc2ccccc2F)o1,536,-21.6% (inactive),-10.5% (inactive),94.3%,-69.5% (inactive),108%,-0.453 (inactive),-5.9e-05 (inactive),0.00503 (inactive),inactive,11.2% (inactive),9.56% (inactive)

# — PubChem BioAssay
